SIRT5 inh: inhibitors of human sirtuin-5 desuccinylase; Q9NXA8; Purified SirT5, succinyl-peptide AMC, trypsin-coupled fluorescence; inhibition, % at 15 µM; 330,000 compounds, 1.1% hits; AID 652115; in the data active means inhibition above about 15%; inconclusive means no clear call, values can overlap the other calls
Target sequence (Q9NXA8 whole entry, looked up): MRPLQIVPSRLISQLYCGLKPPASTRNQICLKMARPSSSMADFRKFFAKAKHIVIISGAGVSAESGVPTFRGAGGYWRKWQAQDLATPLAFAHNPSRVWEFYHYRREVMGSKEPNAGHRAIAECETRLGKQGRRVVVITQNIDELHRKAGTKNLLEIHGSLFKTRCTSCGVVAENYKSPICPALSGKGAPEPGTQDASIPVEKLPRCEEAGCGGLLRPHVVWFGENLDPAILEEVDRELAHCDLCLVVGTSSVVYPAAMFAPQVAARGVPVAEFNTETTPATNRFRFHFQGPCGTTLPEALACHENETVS
ERAP1 inh: inhibitors of human ERAP1 aminopeptidase | Q9NZ08 | recombinant ERAP1, Leu-AMC fluorescence, 60 min | inhibition, % at 10.7 µM | 340,000 compounds, 0.15% hits | AID 652197;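 active means mean replicate inhibition of at least 30%, or all replicates individually reaching that 30% level; inactive means mean below 30% and not every replicate reaching it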;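 further: 0% = neutral control wells and 100% = L-leucinethiol positive control wells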
S100A4 inh HTS: S100A4-myosin IIA interaction inhibition. P26447. 360,000 compounds, 0.14% hits. inhibition, % at 10.7 µM. S100A4/TAMRA-MyoIIA peptide fluorescence polarization;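 active means mean inhibition of at least 70% across replicates, with every replicate also reaching that level; inconclusive means mean inhibition reaches 70% but some replicates fall short; inactive means mean inhibition below 70%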
Target sequence (P26447 whole entry, looked up): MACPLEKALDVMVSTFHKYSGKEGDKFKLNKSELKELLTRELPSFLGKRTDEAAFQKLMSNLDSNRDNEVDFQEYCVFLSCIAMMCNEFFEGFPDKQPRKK
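Material: S100A4 monomer (human). Medium: Calcium-containing HEPES buffer, pH 7.2. Probe or stimulus: labelled myosin peptide probe, 5 nM. Compound dosing: one concentration per compound. Timing: polarization read 5 min after assay mix addition, stable 5–60 min. Benchmarks: DMSO as neutral control, TFP as positive control.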
DENV2 CPE: DENV2-induced cell death inhibition | DENV2-infected cells, cytopathic effect rescue, plate reader | CPE inhibition, % at 9.99 µM | 350,000 compounds, 1.7% hits; in the data active means CPE inhibition above about 20%, passing the limit was not always enough; inconclusive means no clear call, values can overlap the other calls; tested in BHK-21 cells;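 further: 0% = median of neutral control wells and 100% = median of positive control wells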
CAL PDZ FP-1: human CAL PDZ-peptide interaction inhibition. inhibition, % at 20 µM. purified CAL PDZ, TMR-peptide fluorescence polarization, 1 h. Q9HD26. 330,000 compounds, 0.02% hits;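 active means highest replicate inhibition of at least 40%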;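 further: plate controls were DMSO neutral control wells for no effect and unlabeled competitor peptide control wells for full effect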
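material = purified tagged CAL PDZ domain construct (CerCALP) | compound dosing = 20 µM, one dose | times = 1 h at RT | measured by = fluorescence polarization from S- and P-plane intensities, G-factor corrected | read-out = inhibition from polarization loss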
CAL PDZ FP-2: blocks peptide binding to the human CAL PDZ domain. Q9HD26. purified CAL PDZ, TMR-peptide fluorescence polarization, 1 h. inhibition, % at 24.9 µM. 300,000 compounds, 0.92% hits. AID 602252;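 active means mean inhibition of at least 30% with at least half of replicates also reaching 30%; inconclusive means no clear call, values can overlap the other calls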;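 further: 0% = DMSO neutral control and 100% = excess unlabeled competitor peptide PRC23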
Starred values were filed as active, the others as inactive; u = inconclusive; x = not tested or not shown; ! = not confirmed by another sample. Compounds with a hit are over-represented: about 2.9% of the library has one in this group of screens.

SMILES	SIRT5 inh	ERAP1 inh	S100A4 inh HTS	DENV2 CPE	CAL PDZ FP-1	CAL PDZ FP-2
CCOc1ccccc1OCCCC(=O)Nc1ccc(S(=O)(=O)Nc2cc(C)nc(C)n2)cc1	2.2	30.2*	0.2	1.3	-0.6	-6.4
CCOC(=O)C1CCN(C(=O)COC(=O)c2ccc([N+](=O)[O-])o2)CC1	-5.8	0.4	6.6	76.3*	0.7	1.8
O=C(CCc1nnc(Cc2c[nH]c3ccccc23)o1)NC1CCCC1	-1.6	-4.4	-2.0	6.2	-0.9	0.4
CO[C@@H]1CN(C)C(=O)c2ccc(NC(=O)Nc3ccc(F)cc3)cc2OC[C@H](C)NC[C@@H]1C	-0.5	-6.9	2.7	36.4*	x	x
CC(NC(=O)c1cccc(S(=O)(=O)N2CCN(Cc3ccccc3)CC2)c1)c1ccc(Br)cc1 (centres undefined)	-2.4	1.9	4.3	24.9*	0.4	x
O=C(C[C@@H]1C=C[C@@H](NC(=O)c2ccc3c(c2)OCO3)[C@H](CO)O1)NCc1ccc(F)cc1	-0.4	4.7	0.1	-2.1	x	x
Cc1ccc(CNC(=O)c2cc(-c3ccccc3)n(Cc3cc(C)no3)n2)cc1	-0.9	-1.1	-0.2	5.0	-1.4	-2.3
Cc1cc(C(=O)Nc2cccc3c2O[C@H](CN(C)S(=O)(=O)c2ccc(Cl)cc2)[C@H](C)CN([C@@H](C)CO)C3=O)n(C)n1	-5.6	-1.7	-1.3	4.2	x	x
CCO[C@H]1OC(C(=O)N2CCOCC2)=C[C@@H](c2cn(C(C)=O)c3ccccc23)[C@@H]1CCCO	-4.5	0.1	2.0	27.5*!	0.6	27.6
O=C(NC1CCCC1)N1CCCCN2[C@@H](CO)[C@@H](c3ccc(-c4cccnc4)cc3)[C@@H]2C1	-0.8	1.5	97.7*	-2.3	x	x
Cc1ccc(C(=O)NNC(=O)c2nn(-c3ccc(F)cc3)ccc2=O)cc1	2.8	5.8	3.1	-1.1	0.6	-2.8
COc1ccc(S(=O)(=O)N2CC[C@@H]3[C@H]2c2cc(-c4ccccc4F)ccc2N(C)[C@H]3CO)cc1	x	x	x	25.5*	x	x
O=C(C[C@H]1CC[C@H]2NC[C@H](O)COC[C@@H]2O1)Nc1ccccc1	-0.5	0.0	4.1	13.5	x	x
O=C(O)[C@@H]1[C@@H](CO)[C@@H]2Cn3c(ccc(/C=C/c4ccccc4)c3=O)[C@@H]2N1Cc1ccc2c(c1)OCO2	-15.4	-19.0	-0.2	1.7	x	x
C[C@@H]1CCCCO[C@@H](CN(C)C(=O)Nc2ccc3c(c2)OCO3)[C@@H](C)CN([C@H](C)CO)C(=O)c2cc(NC(=O)c3ccccc3)ccc2O1	-4.3	-1.5	3.3	20.4*	x	x
CCC(=O)N1C[C@H]2[C@@H](c3ccccc31)[C@@H](CO)N2Cc1cc(F)ccc1F	28.3*	-1.8	7.1	-1.1	x	x
ON=C1c2ccccc2-c2ccccc21	-2.0	0.5	1.0	-7.8	-1.5	-6.1
O=C(NCC[C@@H]1CC[C@@H](NS(=O)(=O)Cc2ccccc2)[C@@H](CO)O1)C1CCC1	-1.6	2.2	5.3	-1.0	x	x
O=C(O)C1CC=CCC1C(=O)NCCCCc1ccccc1 (centres undefined)	-2.0	-3.5	1.2	6.2	-1.1	81.9*
CC[N+]1(CC(O)COC2CC(C)CC(C)(C)C2)CCOCC1 (centres undefined)	7.2	107.5*	1.0	4.8	-0.1	1.7
CC=Cc1ccc2n(c1=O)C[C@H]1[C@H](CO)[C@@H](C(=O)NCc3ccccc3)[C@@H]2N1Cc1ccccc1OC (mixture of isomers)	-1.5	2.2	1.2	2.2	x	x
O=C(c1cnccn1)N1CC(=O)N2[C@@H](CO)[C@H](c3ccc(C#CC4CC4)cc3)[C@@H]2C1	23.1*	-2.1	17.5	8.7	x	x
Cc1ccccc1S(=O)(=O)N(C)C[C@H]1OCc2cnnn2CCCC(=O)N([C@@H](C)CO)C[C@H]1C	-0.7	0.9	-3.8	2.1	x	x
COc1ccc(CN2CCC[C@]3(N[C@H](c4ccc(OC)cc4)[C@@H]4C(=O)N(C)C(=O)[C@@H]43)C2=O)cc1	-6.7	1.0	2.5	27.2*	x	x
CCN1CCCCC(=N/O)/C(=N/O)CCCC1	18.4*	3.4	0.7	-2.7	-0.6	-4.0
